According to PMC2806602 (The Journal of neuroscience : the official journal of the …, 2009):
Substitutions are numbered along the chain they refer to.

Experiments:
GluRδ2^Lc = molecular target: T1, GluRδ2^Lc (Rattus norvegicus, UniProt Q63226, A654T); format: cell-based; conditions: for spontaneously active current relative to baseline with Ba^2+: 0.5 mM Ba^2+ exchanged with 0.5 mM of the divalent cation
T1 sequence (Q63226 24-1007 A654T): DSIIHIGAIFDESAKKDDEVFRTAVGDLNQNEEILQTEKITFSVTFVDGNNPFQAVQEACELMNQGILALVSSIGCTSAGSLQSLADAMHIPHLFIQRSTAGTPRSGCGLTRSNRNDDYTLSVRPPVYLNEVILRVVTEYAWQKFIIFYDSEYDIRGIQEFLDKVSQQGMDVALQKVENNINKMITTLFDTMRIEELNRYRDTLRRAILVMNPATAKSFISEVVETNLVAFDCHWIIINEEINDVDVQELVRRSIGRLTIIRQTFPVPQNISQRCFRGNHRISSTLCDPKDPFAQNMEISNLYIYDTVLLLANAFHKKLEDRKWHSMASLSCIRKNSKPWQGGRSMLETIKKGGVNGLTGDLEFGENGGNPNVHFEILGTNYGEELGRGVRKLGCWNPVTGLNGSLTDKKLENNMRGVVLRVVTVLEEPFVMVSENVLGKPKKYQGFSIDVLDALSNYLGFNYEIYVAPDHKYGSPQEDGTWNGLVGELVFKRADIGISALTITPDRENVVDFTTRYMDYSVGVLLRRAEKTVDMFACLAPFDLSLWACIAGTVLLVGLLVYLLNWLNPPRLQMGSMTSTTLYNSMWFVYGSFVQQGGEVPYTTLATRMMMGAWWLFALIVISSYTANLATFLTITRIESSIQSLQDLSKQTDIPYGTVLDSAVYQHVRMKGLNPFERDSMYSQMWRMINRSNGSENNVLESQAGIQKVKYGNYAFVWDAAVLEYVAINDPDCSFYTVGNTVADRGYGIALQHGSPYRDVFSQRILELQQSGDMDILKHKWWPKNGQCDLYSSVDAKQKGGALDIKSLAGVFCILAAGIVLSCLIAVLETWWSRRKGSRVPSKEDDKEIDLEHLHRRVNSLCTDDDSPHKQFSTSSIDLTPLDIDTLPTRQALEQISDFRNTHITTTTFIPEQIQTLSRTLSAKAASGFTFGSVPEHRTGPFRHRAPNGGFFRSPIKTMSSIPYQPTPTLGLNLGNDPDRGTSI

GluRδ2^Wt = molecular target: T2, GluRδ2^Wt (Rattus norvegicus, UniProt Q63226); experiment: Two-electrode voltage-clamp recordings in Xenopus oocytes expressing GluRδ2^Wt; format: cell-based; conditions: 0.5 mM Ba^2+ exchanged with 0.5 mM of the divalent cation
T2 sequence (Q63226 24-1007): T1 sequence (Q63226 24-1007 A654T) with T631A
Outline: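 Oocytes injected with wild-type receptor cRNA the day after excision and collagenase treatment. Two-electrode voltage clamp at −40 mV and 23°C, 24–72 h post-injection. Bath: 90 mM NaCl, 3 mM KCl, 0.5 mM BaCl2, 10 mM HEPES, pH 7.6. Ba2+ was replaced by 0.5 mM Mg2+, Zn2+, Mn2+, Sr2+ or Ca2+, or Ca2+ was raised stepwise. Choline or NMDG chloride kept osmolarity and Cl− constant. Baseline was current without Ca2+.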

| Compound | spontaneously active current relative to baseline with Ba^2+ (GluRδ2^Lc) | effect of divalent cation on currents at GluRδ2^Wt (GluRδ2^Wt) | modulation of GluRδ2^Lc currents by extracellular Na^+ (GluRδ2^Lc; current-voltage relationship at 0, 30, 60, 90 mM Na^+, -60 to +30 mV) |
| --- | --- | --- | --- |
| [Zn+2] [Zn^2+] | 1.33 ± 0.02 | no changes were observed | – |
| [Sr+2] [Sr^2+] | 1.33 ± 0.05 | no changes were observed | – |
| [Na+] [Na^+] | – | – | does not modulate GluRδ2 |

More lines, now with the values ahead:

| spontaneously active current relative to baseline with Ba^2+ (GluRδ2^Lc) | effect of divalent cation on currents at GluRδ2^Wt (GluRδ2^Wt) | modulation of GluRδ2^Lc currents by extracellular Na^+ (GluRδ2^Lc; current-voltage relationship at 0, 30, 60, 90 mM Na^+, -60 to +30 mV) | Compound |
| --- | --- | --- | --- |
| 1.06 ± 0.01 | – | – | [Mg+2] [Mg^2+] |
| 2.66 ± 0.13 | no changes were observed | – | [Mn+2] [Mn^2+] |
